How the values were obtained:
Stearoyl-CoA desaturase = target: T1, Stearoyl-CoA desaturase (Homo sapiens, UniProt O00767); assay: Inhibition of recombinant human SCD1 expressed in baculovirus expression system assessed as reduction in [3H]H2O production using stearoyl [9,10-3H]CoA as substrate in presence of NADH incubated for 30 mins by scintillation counting method
T1 sequence (O00767 whole entry): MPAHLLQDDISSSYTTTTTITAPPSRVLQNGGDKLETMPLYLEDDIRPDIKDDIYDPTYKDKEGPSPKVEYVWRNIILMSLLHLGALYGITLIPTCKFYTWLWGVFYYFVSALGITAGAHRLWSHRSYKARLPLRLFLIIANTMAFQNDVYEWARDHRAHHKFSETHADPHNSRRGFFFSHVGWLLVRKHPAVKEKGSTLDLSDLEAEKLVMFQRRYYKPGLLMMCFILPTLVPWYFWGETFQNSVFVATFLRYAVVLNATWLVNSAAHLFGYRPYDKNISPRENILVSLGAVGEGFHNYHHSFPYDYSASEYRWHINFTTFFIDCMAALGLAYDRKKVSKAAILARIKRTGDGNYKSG
In short: (§1)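 Desaturation of [9,10-3H]stearoyl-CoA measured as released [3H]H2O. Water was separated from charcoal-adsorbed substrate by filtration and counted by scintillation. Remaining activity = (compound − background)/(control − background). DMSO wells served as control and pre-stopped wells as background. IC50 was interpolated from the two points bracketing 50%.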

Mus musculus [1] = assay: Ex vivo inhibition of SCD1 in C57BL/6J mouse eyelid assessed as residual activity at 100 mg/kg, po treated for 24 hrs followed by incubation with [14C]stearoyl-CoA substrate for 30 mins by TLC assay relative to control; format: organism-based
In short: (§2)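 Male 6-week-old C57BL/6J mice dosed orally as a suspension in 0.5% methylcellulose. Liver or eyelid was taken 6 or 24 h later and homogenized in 100 mM Tris-HCl pH 7.4 with 0.25 M sucrose. S9 was obtained at 10,000 × g, 4 °C. S9 was incubated with [14C]stearoyl-CoA, NADH, MgCl2 and cytochrome b5 at room temperature, 10 min for liver and 30 min for eyelid. Lipids were saponified and run on AgNO3 TLC to quantify stearate and oleate. Result is % of vehicle control.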

Mus musculus [2] = assay: Ex vivo inhibition of SCD1 in C57BL/6J mouse liver assessed as residual activity at 1 mg/kg, po treated for 6 hrs followed by incubation with [14C]stearoyl-CoA substrate for 10 mins by TLC assay relative to control; format: functional; in short: as §2
Mus musculus [3] = assay: Ex vivo inhibition of SCD1 in C57BL/6J mouse liver assessed as residual activity at 10 mg/kg, po treated for 24 hrs followed by incubation with [14C]stearoyl-CoA substrate for 10 mins by TLC assay relative to control; format: functional; in short: as §2
Mus musculus [4] = assay: Ex vivo inhibition of SCD1 in C57BL/6J mouse eyelid assessed as residual activity at 1 mg/kg, po treated for 6 hrs followed by incubation with [14C]stearoyl-CoA substrate for 30 mins by TLC assay relative to control; format: organism-based; in short: as §2
Acyl-CoA desaturase 1 = target: T2, Acyl-CoA desaturase 1 (Mus musculus, UniProt P13516); assay: Inhibition of mouse liver microsome SCD assessed as reduction in [3H]H2O production using stearoyl [9,10-3H]CoA as substrate in presence of NADH incubated for 30 mins by scintillation counting method; format: microsomes; in short: as §1
T2 sequence (P13516 whole entry): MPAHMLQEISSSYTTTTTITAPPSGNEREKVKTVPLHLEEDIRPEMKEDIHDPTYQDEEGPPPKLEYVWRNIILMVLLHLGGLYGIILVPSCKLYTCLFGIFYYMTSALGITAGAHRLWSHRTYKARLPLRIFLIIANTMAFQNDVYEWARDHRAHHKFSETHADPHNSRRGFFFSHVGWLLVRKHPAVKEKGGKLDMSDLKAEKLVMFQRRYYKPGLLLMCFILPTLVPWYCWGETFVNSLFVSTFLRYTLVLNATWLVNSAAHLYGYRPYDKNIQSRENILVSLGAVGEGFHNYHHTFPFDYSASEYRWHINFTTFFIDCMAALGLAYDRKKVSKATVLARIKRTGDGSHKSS

[5] = Inhibition of acetyl-CoA acetyltransferase (unknown origin); design: species or system Homo sapiens
[6] = target: Acyl-CoA (8-3)-desaturase (Homo sapiens, UniProt O60427); assay: Inhibition of delta-5 fatty acid desaturase (unknown origin)
Chain of Acyl-CoA (8-3)-desaturase (O60427 whole entry): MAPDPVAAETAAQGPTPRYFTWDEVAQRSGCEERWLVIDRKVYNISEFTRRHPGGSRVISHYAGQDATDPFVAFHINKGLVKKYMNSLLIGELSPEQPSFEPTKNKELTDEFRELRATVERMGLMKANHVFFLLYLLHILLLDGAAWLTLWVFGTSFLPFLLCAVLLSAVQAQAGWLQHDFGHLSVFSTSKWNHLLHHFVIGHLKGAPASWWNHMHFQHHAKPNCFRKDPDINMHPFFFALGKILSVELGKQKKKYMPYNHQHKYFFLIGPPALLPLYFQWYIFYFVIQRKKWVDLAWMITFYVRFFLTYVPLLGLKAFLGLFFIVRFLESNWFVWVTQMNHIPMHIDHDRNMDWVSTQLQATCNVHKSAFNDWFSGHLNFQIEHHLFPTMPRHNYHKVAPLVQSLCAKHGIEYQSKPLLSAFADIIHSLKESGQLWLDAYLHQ

SMILES	IC50 (Stearoyl-CoA desaturase)	Activity (Mus musculus [4])	Activity (Mus musculus [2])	other results
Cc1csc(NC(=O)c2ccc(CNc3ccccc3C)cn2)n1	46 nM			
O=C(Nc1ncc(CCCO)s1)c1ccc(CNc2ccccc2C(F)(F)F)cc1	260 nM			
O=C(O)Cc1csc(NC(=O)c2ccc(CNc3ccccc3Cc3ccccc3)s2)n1	7.5 nM	128%	22%	Activity (Mus musculus [1]): 76%; Activity (Mus musculus [3]): 20%
Cc1csc(NC(=O)N2CCC(CNc3ccccc3C(F)(F)F)CC2)n1	30 nM			
Cc1csc(NC(=O)c2ccc(COc3ccccc3Cl)cc2)n1	150 nM			
Cc1csc(NC(=O)c2ccc(CNc3cccc(Cl)c3)cc2)n1	18 nM			
O=C(O)Cc1csc(NC(=O)c2ccc(CNc3ccccc3C(F)(F)F)s2)n1	9 nM	124%	51%	
CCCCCCCCc1ccccc1NCc1ccc(C(=O)Nc2nc(CC(=O)O)cs2)s1	17 nM	77%	7%	Activity (Mus musculus [1]): 8%; Activity (Mus musculus [3]): 11%
O=C(O)Cc1csc(NC(=O)c2ccc(CNc3ccccc3Cc3ccccc3)cc2)n1	5.5 nM	76%	18%	Activity (Mus musculus [1]): 100%; Activity (Mus musculus [3]): 53%
CC(C)CCc1ccccc1NCc1ccc(C(=O)Nc2nc(CC(=O)O)cs2)s1	6.7 nM	160%	19%	Activity (Mus musculus [1]): 84%; Activity (Mus musculus [3]): 34%
Cc1ccccc1NCc1ccc(C(=O)Nc2nc(CC(=O)O)cs2)cc1	14 nM			
O=C(Nc1nc(CO)c(C(=O)O)s1)c1ccc(CNc2ccccc2C(F)(F)F)cc1	22 nM			
O=C(O)Cc1csc(NC(=O)c2ccc(CNc3ccccc3Cl)cc2)n1	13 nM	132%	72%	
O=C(Nc1ncc(C(=O)O)s1)c1ccc(CNc2ccccc2C(F)(F)F)cc1	8.1 nM			
Cc1csc(NC(=O)c2ccc(CNc3ccc(Cl)cc3)cc2)n1	760 nM			
Cc1csc(NC(=O)c2ccc(CNc3ccccc3)cc2)n1	95 nM			
Cc1ccccc1NCc1ccc(C(=O)Nc2nc(C(=O)O)cs2)cc1	> 10000 nM			

SMILES	IC50 (Stearoyl-CoA desaturase)	Activity (Mus musculus [4])	Activity (Mus musculus [2])	other results
CCCCc1ccccc1NCc1ccc(C(=O)Nc2nc(CC(=O)O)cs2)cc1	5.5 nM	74%	76%	
O=C(O)Cc1csc(NC(=O)c2ccc(CNc3ccccc3-c3ccccc3)cc2)n1	8.7 nM	187%	74%	
O=C(Nc1ccncc1)c1ccc(COc2ccccc2Cl)cc1	1400 nM			IC50 (Acyl-CoA desaturase 1): 510 nM; IC50 [5]: > 30 µM; IC50 [6]: > 30 µM
O=C(O)CCc1csc(NC(=O)c2ccc(CNc3ccccc3C(F)(F)F)cc2)n1	6.3 nM			
Cc1csc(NC(=O)c2ccc(CNc3ccccc3C)nc2)n1	310 nM			
O=C(Nc1nc(CCCO)cs1)c1ccc(CNc2ccccc2C(F)(F)F)cc1	5.2 nM	75%	64%	
O=C(O)CCc1cnc(NC(=O)c2ccc(CNc3ccccc3C(F)(F)F)cc2)s1	570 nM			
Cc1csc(NC(=O)c2ccc(CNc3ccccc3C(F)(F)F)s2)n1	9.7 nM			
CCCc1ccccc1NCc1ccc(C(=O)Nc2nc(C)cs2)cc1	8.9 nM			
O=C(Nc1nc(CCCO)c(CCO)s1)c1ccc(CNc2ccccc2C(F)(F)F)cc1	31 nM			
O=C(O)Cc1cnc(NC(=O)c2ccc(CNc3ccccc3C(F)(F)F)cc2)s1	58 nM			
O=C(Nc1nc(CCO)cs1)c1ccc(CNc2ccccc2Cl)cc1	6.4 nM	74%	29%	Activity (Mus musculus [1]): 35%; Activity (Mus musculus [3]): 66%
CC(C)CCc1ccccc1NCc1ccc(C(=O)Nc2nc(CCO)cs2)cc1	5.3 nM	63%	26%	
Cc1csc(NC(=O)c2ccc(CNc3ccccc3C(=O)O)cc2)n1	3600 nM			
O=C(O)CCCc1csc(NC(=O)c2ccc(CNc3ccccc3C(F)(F)F)cc2)n1	2700 nM			
Cc1csc(NC(=O)c2ccc(CNc3ccccc3Cl)cc2)n1	9.2 nM			

Further lines, with some results ahead:

IC50 (Stearoyl-CoA desaturase)	Activity (Mus musculus [4])	SMILES	Activity (Mus musculus [2])	other results
2.8 nM		O=C(Nc1ncc(CO)s1)c1ccc(CNc2ccccc2C(F)(F)F)cc1		
4.8 nM	88%	CCCCCCc1ccccc1NCc1ccc(C(=O)Nc2nc(CC(=O)O)cs2)s1	12%	Activity (Mus musculus [1]): 52%; Activity (Mus musculus [3]): 13%
4.1 nM		Cc1csc(NC(=O)c2ccc(CNc3ccccc3C(F)(F)F)cc2)n1		
4.5 nM	127%	CCCCCCCCc1ccccc1NCc1ccc(C(=O)Nc2nc(CC(=O)O)cs2)cc1	15%	Activity (Mus musculus [1]): 71%; Activity (Mus musculus [3]): 74%
5.1 nM	33%	O=C(Nc1nc(CO)cs1)c1ccc(CNc2ccccc2C(F)(F)F)s1	9%	
3.8 nM		O=C(Nc1ncc(CCO)s1)c1ccc(CNc2ccccc2C(F)(F)F)cc1		
4.8 nM	68%	CC(C)CCc1ccccc1NCc1ccc(C(=O)Nc2nc(CC(=O)O)cs2)cc1	19%	
4.5 nM	104%	CCCCCCc1ccccc1NCc1ccc(C(=O)Nc2nc(CCO)cs2)s1	12%	Activity (Mus musculus [1]): 4%; Activity (Mus musculus [3]): 12%
3.8 nM	73%	O=C(Nc1nc(CO)cs1)c1ccc(CNc2ccccc2C(F)(F)F)cc1	20%	Activity (Mus musculus [1]): 0%; Activity (Mus musculus [3]): 53%
3.2 nM	29%	CCCCc1ccccc1NCc1ccc(C(=O)Nc2nc(CO)cs2)cc1	10%	
4.2 nM	136%	O=C(Nc1nc(CCO)cs1)c1ccc(CNc2ccccc2C(F)(F)F)cc1	33%	
3 nM	94%	CCCCc1ccccc1NCc1ccc(C(=O)Nc2nc(CCO)cs2)cc1	61%	
4.3 nM	37%	O=C(Nc1nc(CO)cs1)c1ccc(CNc2ccccc2Cl)cc1	12%	
5.1 nM	107%	O=C(O)Cc1csc(NC(=O)c2ccc(CNc3ccccc3C(F)(F)F)cc2)n1	98%	
3.9 nM	171%	O=C(Nc1nc(CCO)cs1)c1ccc(CNc2ccccc2C(F)(F)F)s1	10%	Activity (Mus musculus [1]): 8%; Activity (Mus musculus [3]): 27%
3 nM	119%	CCCCCCc1ccccc1NCc1ccc(C(=O)Nc2nc(CC(=O)O)cs2)cc1	31%	

Source: ChEMBL document CHEMBL4265954, “Discovery of potent liver-selective stearoyl-CoA desaturase-1 (SCD1) inhibitors, thiazole-4-acetic acid derivatives, for the treatment of diabetes, hepatic steatosis, and obesity” (Eur J Med Chem, 2018)
